According to ChEMBL document CHEMBL1165989, “Characterization of pseudacyclins A-E, a suite of cyclic peptides produced by Pseudallescheria boydii” (J Nat Prod, 2010):
Activity calls are given as the source filed them. No cut-off for these calls is given here.

Tests used:
[1] = Cytotoxicity against resting human lymphocytes by MTT assay; assay type: cell-based; settings: Lymphocyte
[2] = Cytotoxicity against mitogen-activated human lymphocytes by MTT assay; assay type: cell-based; settings: Lymphocyte
[3] = Inhibition of NO synthase activity in mouse B10R cells assessed as LPS-induced NO production after 24 hrs; assay type: cell-based
Method in brief: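 B10R macrophages stimulated with […] (0.5 µg/mL). NO-synthase activity was read as NO2- production over 24 h, and an IC50 was derived.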

Staphylococcus aureus = assay: Antimicrobial activity against Staphylococcus aureus; assay type: functional, organism-based
Enterococcus faecalis = assay: Antimicrobial activity against Enterococcus faecalis; assay type: functional, organism-based
Escherichia coli = assay: Antimicrobial activity against Escherichia coli; assay type: functional, organism-based
Streptococcus pyogenes = assay: Antimicrobial activity against Streptococcus hemolyticus; assay type: functional, organism-based
Candida albicans = assay: Antimicrobial activity against Candida albicans; assay type: functional, organism-based
Pichia kudriavzevii = assay: Antimicrobial activity against Candida krusei; assay type: functional, organism-based
Candida tropicalis = assay: Antimicrobial activity against Candida tropicalis; assay type: functional, organism-based
Candida parapsilosis = assay: Antimicrobial activity against Candida parapsilosis; assay type: functional, organism-based

CC[C@H](C)[C@H](NC(C)=O)C(=O)N[C@H]1CCCNC(=O)[C@H]([C@@H](C)CC)NC(=O)[C@H]([C@@H](C)CC)NC(=O)[C@@H]2CCCN2C(=O)[C@@H](Cc2ccccc2)NC1=O [PSEUDACYCLIN A]
IC50 [1]: 32 µM
IC50 [2]: 12.9 µM
IC50 [3]: 41.4 µM
inhibition (Staphylococcus aureus): inactive
inhibition (Enterococcus faecalis): inactive
inhibition (Escherichia coli): inactive
inhibition (Streptococcus pyogenes): inactive
inhibition (Candida albicans): inactive
inhibition (Pichia kudriavzevii): inactive
inhibition (Candida tropicalis): inactive
inhibition (Candida parapsilosis): inactive
